This note sets out measurements from ChEMBL document CHEMBL1177891, “Synthesis and bioassay of pyrrolyl oxazolines and thiazolines” (2010).

Type in all cases: functional
Assay [1] deals with Fusarium solani. Nature of the assay: Antifungal activity against Fusarium solani at 100 ug/disk after 48 hrs by disk diffusion method. Conditions: read-out: IZ. In short, it runs like this:
(§1)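 Fungi from NCIM on nutrient agar plates, pre-inoculated. 6 mm paper discs carrying 100 or 200 μg compound in DMSO applied. Plates incubated at 37 °C and inhibition zone diameter measured at 48 h. Ketoconazole control.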

Assay [2] relates to Radical scavenging activity. Put plainly: Antioxidant activity assessed as DPPH radical scavenging activity at 100 uM. Put shortly:
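Compound (100 μM) added to 100 μM DPPH in dioxane/ethanol. Kept at ambient temperature 20 min, then absorbance read at 517 nm. Percent DPPH scavenging taken from difference between test and control.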
A general note: Loss of DPPH colour is used to gauge radical scavenging.

Assay [3] has as its system Staphylococcus aureus. Put plainly: Antibacterial activity against Staphylococcus aureus at 200 ug/disk after 24 hrs by disk diffusion method. Conditions: read-out: IZ. In short, it runs like this:
(§2)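 Agar disc diffusion on nutrient agar with NCIM bacteria. 6 mm sterile paper discs moistened with compound in DMSO (100 or 200 μg/disc) placed on pre-inoculated plates. Incubated at 37 °C; growth-inhibition zone diameter measured after 24 h. Chloramphenicol control.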

The subject of assay [4] is Bacillus subtilis. Nature of the assay: Antibacterial activity against Bacillus subtilis at 200 ug/disk after 24 hrs by disk diffusion method. The note with it: read-out: IZ. In short, it runs like this: as §2
Assay [5] deals with Proteus vulgaris. Put plainly: Antibacterial activity against Proteus vulgaris at 100 ug/disk after 24 hrs by disk diffusion method. Conditions: read-out: IZ. Put shortly: as §2
In general terms: Agar diffusion results depend on both activity and mobility in agar.

The subject of assay [6] is Aspergillus niger. Nature of the assay: Antifungal activity against Aspergillus niger at 100 ug/disk after 48 hrs by disk diffusion method. The note with it: read-out: IZ. In short, it runs like this: as §1
The nature of assay [7]: Antioxidant activity assessed as inhibition of nitric oxide production at 100 uM. In short, it runs like this: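 Sodium nitroprusside ([…]) in phosphate buffer pH 7.4 incubated with 100 μM compound (dioxane/methanol) at 25 °C for 120 min; solvent-only control. Aliquots mixed 1:1 with Griess reagent (1% sulfanilamide, 0.1% N-naphthylethylenediamine, 2% phosphoric acid). Absorbance at 546 nm, triplicate.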

The nature of assay [8]: Antioxidant activity assessed as increase in reducing power at 100 uM. In short, it runs like this: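 Oyaizu method. Compound at 100 μM in methanol mixed with 0.2 M phosphate buffer pH 6.6 and 1% potassium ferricyanide, 50 °C for 20 min. 10% TCA added, then centrifuged 3000 rpm for 10 min. Upper layer mixed with water and 0.1% FeCl3; absorbance read at 700 nm.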
For assay [9], the system named is Curvularia lunata. Nature of the assay: Antifungal activity against Curvularia lunata at 100 ug/disk after 48 hrs by disk diffusion method. The note with it: read-out: IZ. Put shortly: as §1
Assay [10] deals with Klebsiella pneumoniae. Nature of the assay: Antibacterial activity against Klebsiella pneumoniae at 100 ug/disk after 24 hrs by disk diffusion method. The note with it: read-out: IZ. In short, it runs like this: as §2
Assay [11] concerns Klebsiella pneumoniae. Put plainly: Antibacterial activity against Klebsiella pneumoniae at 200 ug/disk after 24 hrs by disk diffusion method. Conditions: read-out: IZ. In short, it runs like this: as §2
Assay [12] has as its system Staphylococcus aureus. Put plainly: Antibacterial activity against Staphylococcus aureus at 100 ug/disk after 24 hrs by disk diffusion method. The note with it: read-out: IZ. Put shortly:
as §2

In assay [13] the test system is Aspergillus niger. Nature of the assay: Antifungal activity against Aspergillus niger at 200 ug/disk after 48 hrs by disk diffusion method. Conditions: read-out: IZ. Put shortly:
as §1

The test system of assay [14] is Proteus vulgaris. Put plainly: Antibacterial activity against Proteus vulgaris at 200 ug/disk after 24 hrs by disk diffusion method. The note with it: read-out: IZ. In short, it runs like this:
as §2

Assay [15] has as its system Curvularia lunata. Nature of the assay: Antifungal activity against […] lunata at 200 ug/disk after 48 hrs by disk diffusion method. Conditions: read-out: IZ. Put shortly: as §1
For assay [16], the system named is Bacillus subtilis. Put plainly: Antibacterial activity against Bacillus subtilis at 100 ug/disk after 24 hrs by disk diffusion method. Conditions: read-out: IZ. In short, it runs like this: as §2
Assay [17] has as its system Fusarium solani. Nature of the assay: Antifungal activity against Fusarium solani at 200 ug/disk after 48 hrs by disk diffusion method. Conditions: read-out: IZ. In short, it runs like this: as §1

A word on the inhibition: it is the drop in the measured response relative to a control, in per cent.

Consider `O=S(=O)(CC1=NCCO1)c1c[nH]cc1S(=O)(=O)c1ccc(Cl)cc1`, for which the zone of inhibition at 100 µg/disc in the assay with Fusarium solani [1] came to 21 mm; with Proteus vulgaris [5] it was 12 mm; with Aspergillus niger [6], 21 mm; with Curvularia lunata [9], 20 mm; with Klebsiella pneumoniae [10], 15 mm; in the assay on Staphylococcus aureus [12] it was 17 mm. The zone of inhibition at 100 µg/disc in the assay with Bacillus subtilis [16] stood at 16 mm. In addition, the inhibition in assay [2] was 91.5%; in assay [7], 92.1%; in assay [8] it was 89.4%. The zone of inhibition at 200 µg/disc is 19 mm in the assay with Staphylococcus aureus [3]; 19 mm with Bacillus subtilis [4]; 17 mm in the assay on Klebsiella pneumoniae [11]; 22 mm in the assay with Aspergillus niger [13]; 14 mm in the assay with Proteus vulgaris [14]; 23 mm in the assay on Curvularia lunata [15]. In addition, in the assay on Fusarium solani [17], the zone of inhibition at 200 µg/disc is 23 mm.
As to `Cc1cc(C(C)(C)C)c(O)c(C(C)(C)C)c1`, the inhibition in [8] is 92.3%.
As for `O=S(=O)(/C=C/S(=O)(=O)c1ccc(Cl)cc1)CC1=NCCO1`, the zone of inhibition at 100 µg/disc was 16 mm in the assay with Fusarium solani [1]; 9 mm in the assay on Proteus vulgaris [5]; 17 mm in the assay on Aspergillus niger [6]; 18 mm in the assay with Curvularia lunata [9]; 10 mm with Klebsiella pneumoniae [10]; 13 mm in the assay with Staphylococcus aureus [12]. In the assay on Bacillus subtilis [16], the zone of inhibition at 100 µg/disc was 12 mm. The results for the inhibition in [2], in assay [7] and in assay [8] were 86.6%, 85.5% and 82.7%, respectively. The zone of inhibition at 200 µg/disc in the assay on Staphylococcus aureus [3] worked out at 15 mm; with Bacillus subtilis [4], 14 mm; in the assay with Klebsiella pneumoniae [11] it was 12 mm; in the assay on Aspergillus niger [13], 20 mm; with Proteus vulgaris [14], 10 mm; with Curvularia lunata [15] it was 20 mm. The zone of inhibition at 200 µg/disc in the assay with Fusarium solani [17] amounted to 19 mm.
Regarding `O=C1O[C@H]([C@@H](O)CO)C(O)=C1O`, the inhibition in [2] stood at 95.4%; in [7] it was 96.9%.
For the compound `O=S(=O)(/C=C/S(=O)(=O)c1ccccc1)CC1=NCCO1`, the zone of inhibition at 100 µg/disc in the assay with Fusarium solani [1] was determined as 14 mm; in the assay with Aspergillus niger [6], 17 mm; in the assay on Curvularia lunata [9] it was 16 mm; in the assay on Staphylococcus aureus [12], 11 mm; with Bacillus subtilis [16], 10 mm. Further, the inhibition in assay [2] came out at 83.7%; in assay [7], 82.1%; in assay [8], 79.5%. Moreover, the zone of inhibition at 200 µg/disc with Staphylococcus aureus [3] stood at 13 mm; in the assay on Bacillus subtilis [4], 12 mm; in the assay on Aspergillus niger [13], 19 mm; with Curvularia lunata [15] it was 18 mm; in the assay on Fusarium solani [17], 15 mm.
As to `O=S(=O)(/C=C/S(=O)(=O)c1ccc(Cl)cc1)CC1=NCCS1`, the zone of inhibition at 100 µg/disc amounted to 29 mm in the assay with Fusarium solani [1]; 21 mm in the assay on Proteus vulgaris [5]; 27 mm in the assay on Aspergillus niger [6]; 24 mm with Curvularia lunata [9]; 22 mm in the assay on Klebsiella pneumoniae [10]; 27 mm with Staphylococcus aureus [12]. Further, the zone of inhibition at 100 µg/disc in the assay with Bacillus subtilis [16] is 29 mm. The inhibition worked out at 33.5% in [2], 32.3% in assay [7] and 28.3% in assay [8]. Further, the zone of inhibition at 200 µg/disc was 28 mm in the assay with Staphylococcus aureus [3]; 31 mm in the assay on Bacillus subtilis [4]; 23 mm with Klebsiella pneumoniae [11]; 29 mm in the assay with Aspergillus niger [13]; 22 mm in the assay on Proteus vulgaris [14]; 28 mm with Curvularia lunata [15]. Moreover, the zone of inhibition at 200 µg/disc in the assay on Fusarium solani [17] stood at 31 mm.
Turning to `Cc1ccc(S(=O)(=O)c2c[nH]cc2S(=O)(=O)CC2=NCCO2)cc1`, the zone of inhibition at 100 µg/disc stood at 18 mm with Fusarium solani [1]; 11 mm in the assay on Proteus vulgaris [5]; 17 mm in the assay with Aspergillus niger [6]; 17 mm with Curvularia lunata [9]; 10 mm in the assay on Klebsiella pneumoniae [10]; 12 mm with Staphylococcus aureus [12]. Further, the zone of inhibition at 100 µg/disc in the assay on Bacillus subtilis [16] is 13 mm. Besides, the inhibition in assay [2] was 76.1%; in [7], 78.5%; in assay [8], 77.3%. The zone of inhibition at 200 µg/disc was 15 mm with Staphylococcus aureus [3]; 14 mm in the assay with Bacillus subtilis [4]; 13 mm in the assay with Klebsiella pneumoniae [11]; 21 mm in the assay with Aspergillus niger [13]; 13 mm in the assay on Proteus vulgaris [14]; 21 mm with Curvularia lunata [15]. Also, the zone of inhibition at 200 µg/disc in the assay on Fusarium solani [17] is 20 mm.
On to `O=S(=O)(/C=C/S(=O)(=O)c1ccccc1)CC1=NCCS1`, for which the zone of inhibition at 100 µg/disc with Fusarium solani [1] is 26 mm; in the assay on Proteus vulgaris [5], 17 mm; in the assay on Aspergillus niger [6], 26 mm; with Curvularia lunata [9], 24 mm; in the assay with Klebsiella pneumoniae [10], 19 mm; in the assay on Staphylococcus aureus [12] it was 21 mm. Also, the zone of inhibition at 100 µg/disc with Bacillus subtilis [16] was found to be 22 mm. In addition, the values for the inhibition in assay [2], in assay [7] and in assay [8] were 29.3%, 30.4% and 29.3%, respectively. The zone of inhibition at 200 µg/disc in the assay with Staphylococcus aureus [3] was 24 mm; in the assay on Bacillus subtilis [4], 23 mm; in the assay on Klebsiella pneumoniae [11], 21 mm; in the assay with Aspergillus niger [13] it was 28 mm; with Proteus vulgaris [14], 18 mm; with Curvularia lunata [15], 26 mm. The zone of inhibition at 200 µg/disc in the assay on Fusarium solani [17] is 29 mm.
As for `O=S(=O)(CC1=NCCO1)c1c[nH]cc1S(=O)(=O)c1ccccc1`, the zone of inhibition at 100 µg/disc is 18 mm in the assay with Fusarium solani [1]; 13 mm in the assay on Proteus vulgaris [5]; 20 mm in the assay with Aspergillus niger [6]; 19 mm with Curvularia lunata [9]; 14 mm with Klebsiella pneumoniae [10]; 15 mm in the assay on Staphylococcus aureus [12]. For the same compound, the zone of inhibition at 100 µg/disc in the assay with Bacillus subtilis [16] turned out to be 16 mm. For the same compound, the inhibition in [2] was determined as 88.3%; in [7] it was 87.7%; in [8], 86.8%. Further, the zone of inhibition at 200 µg/disc with Staphylococcus aureus [3] is 19 mm; in the assay on Bacillus subtilis [4] it was 18 mm; with Klebsiella pneumoniae [11], 17 mm; in the assay with Aspergillus niger [13] it was 22 mm; with Proteus vulgaris [14], 15 mm; in the assay with Curvularia lunata [15], 23 mm. Also, the zone of inhibition at 200 µg/disc with Fusarium solani [17] worked out at 22 mm.
For `Cc1ccc(S(=O)(=O)/C=C/S(=O)(=O)CC2=NCCO2)cc1`, the zone of inhibition at 100 µg/disc with Fusarium solani [1] amounted to 14 mm; with Aspergillus niger [6], 14 mm; in the assay with Curvularia lunata [9] it was 18 mm; in the assay with Staphylococcus aureus [12] it was 10 mm; in the assay with Bacillus subtilis [16], 9 mm. In addition, the inhibition in [2] worked out at 73.9%; in [7], 74.2%; in [8], 73.5%. Besides, the zone of inhibition at 200 µg/disc is 13 mm in the assay on Staphylococcus aureus [3]; 11 mm with Bacillus subtilis [4]; 16 mm in the assay with Aspergillus niger [13]; 19 mm in the assay on Curvularia lunata [15]; 17 mm with Fusarium solani [17].
For the compound `Cc1ccc(S(=O)(=O)/C=C/S(=O)(=O)CC2=NCCS2)cc1`, the zone of inhibition at 100 µg/disc in the assay on Fusarium solani [1] was determined as 22 mm; in the assay on Proteus vulgaris [5], 15 mm; with Aspergillus niger [6], 20 mm; in the assay with Curvularia lunata [9] it was 21 mm; in the assay with Klebsiella pneumoniae [10], 17 mm; in the assay with Staphylococcus aureus [12] it was 20 mm. The zone of inhibition at 100 µg/disc in the assay on Bacillus subtilis [16] worked out at 19 mm. Further, the results for the inhibition in assay [2], in assay [7] and in assay [8] were 22.2%, 21.7% and 21.2%, respectively. The zone of inhibition at 200 µg/disc worked out at 23 mm in the assay with Staphylococcus aureus [3]; 21 mm in the assay on Bacillus subtilis [4]; 20 mm in the assay with Klebsiella pneumoniae [11]; 23 mm in the assay on Aspergillus niger [13]; 18 mm with Proteus vulgaris [14]; 24 mm in the assay on Curvularia lunata [15]. Further, in the assay with Fusarium solani [17], the zone of inhibition at 200 µg/disc amounted to 25 mm.
